{"source": "ChEMBL document CHEMBL4190404", "about": "“Synthesis and characterization of amino acid substituted sunitinib analogues for the treatment of AML” (Bioorg Med Chem Lett, 2018)", "key": {"[1]": {"test_system": "MV4-11", "experiment": "Antiproliferative activity against human MV4-11 cells after 72 hrs by Celltiter-Glo luminescent cell viability assay", "type": "functional, cell-based", "conditions": "MV4-11, 72 h", "outline": "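MV4-11 leukaemia cells, 72 h proliferation assay, luminescence read-out; IC50 determined from concentration–response.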"}, "[2]": {"experiment": "Lipophilicity, chromatographic hydrophobicity index of the compound at pH 7.4 by HPLC method", "type": "physicochemical", "conditions": "buffer", "outline": "(§1)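 RP-HPLC with buffer/acetonitrile gradient elution; CHI profile at starting pH 10.5, 7.4, 5.5 and 1.2; values given as average of the compound group.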"}, "[3]": {"experiment": "Aqueous solubility in pH 5.5 phosphate buffer at 120 uM after 24 hrs by HPLC method", "type": "physicochemical", "conditions": "for solubility at 24 h, 120 µM: phosphate buffer, pH 5.5"}, "[4]": {"experiment": "Lipophilicity, chromatographic hydrophobicity index of the compound at pH 5.5 by HPLC method", "type": "physicochemical", "conditions": "buffer", "outline": "as §1"}, "[5]": {"experiment": "Apparent partition coefficient, log P of the compound in n-octanol/aqueous mixture at pH 7.4 after 1 hr by shake flask method", "type": "physicochemical"}, "[6]": {"test_system": "Receptor-type tyrosine-protein kinase FLT3 (Homo sapiens), P36888 [UNDEFINED MUTATION]", "sequence (P36888 whole entry, looked up, change not shown)": "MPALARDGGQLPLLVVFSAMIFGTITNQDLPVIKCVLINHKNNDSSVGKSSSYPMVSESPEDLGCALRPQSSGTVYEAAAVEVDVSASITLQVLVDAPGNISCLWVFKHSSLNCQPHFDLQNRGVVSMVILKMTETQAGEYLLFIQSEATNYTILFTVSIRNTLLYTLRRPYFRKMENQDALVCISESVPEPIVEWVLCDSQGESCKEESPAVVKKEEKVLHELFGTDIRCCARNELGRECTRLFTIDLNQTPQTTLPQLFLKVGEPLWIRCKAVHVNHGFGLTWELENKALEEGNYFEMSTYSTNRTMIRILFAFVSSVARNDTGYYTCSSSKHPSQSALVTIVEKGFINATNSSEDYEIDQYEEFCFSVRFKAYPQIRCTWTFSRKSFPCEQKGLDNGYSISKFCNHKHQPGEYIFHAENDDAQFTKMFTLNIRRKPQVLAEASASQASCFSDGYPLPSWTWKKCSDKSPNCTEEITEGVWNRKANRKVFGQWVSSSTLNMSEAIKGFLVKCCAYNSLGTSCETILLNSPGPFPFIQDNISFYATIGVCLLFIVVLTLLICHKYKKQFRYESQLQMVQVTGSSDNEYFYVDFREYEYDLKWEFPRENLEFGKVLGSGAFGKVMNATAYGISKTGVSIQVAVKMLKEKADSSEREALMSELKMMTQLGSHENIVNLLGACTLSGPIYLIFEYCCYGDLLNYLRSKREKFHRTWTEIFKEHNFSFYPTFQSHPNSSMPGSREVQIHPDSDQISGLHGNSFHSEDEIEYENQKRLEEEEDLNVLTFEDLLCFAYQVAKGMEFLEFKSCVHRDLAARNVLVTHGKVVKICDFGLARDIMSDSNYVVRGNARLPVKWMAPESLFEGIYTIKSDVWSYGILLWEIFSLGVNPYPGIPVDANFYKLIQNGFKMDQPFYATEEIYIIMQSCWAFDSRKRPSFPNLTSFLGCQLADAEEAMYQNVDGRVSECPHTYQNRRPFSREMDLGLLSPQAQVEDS", "experiment": "Inhibition of FLT3 ITD mutant (unknown origin) using TAMRA-Src- tide as substrate at 12.5 uM after 1 hr by fluorescence polarization assay relative to control", "outline": "(§2)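 FLT3-ITD kinase inhibition by fluorescence polarization IMAP assay; each compound tested at 12.5 and 1.25 μM; percent inhibition, average of two parallel measurements.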"}, "[7]": {"test_system": "Receptor-type tyrosine-protein kinase FLT3 (Homo sapiens), P36888 [UNDEFINED MUTATION]", "experiment": "Inhibition of FLT3 ITD mutant (unknown origin) using TAMRA-Src- tide as substrate at 1.25 uM after 1 hr by fluorescence polarization assay relative to control", "outline": "as §2"}, "[8]": {"experiment": "Aqueous solubility in pH 7.4 phosphate buffer at 120 uM after 24 hrs by HPLC method", "type": "physicochemical"}, "[9]": {"experiment": "n-Octanol-buffer distribution coefficient, log D of the compound at pH 7.4 after 1 hr by shake flask method", "type": "physicochemical"}, "[10]": {"experiment": "Lipophilicity, chromatographic hydrophobicity index of the compound at pH 1.2 by HPLC method", "type": "physicochemical", "conditions": "buffer", "outline": "as §1"}, "[11]": {"experiment": "n-Octanol-buffer distribution coefficient, log D of the compound at pH 5.5 after 1 hr by shake flask method", "type": "physicochemical"}, "[12]": {"experiment": "Dissociation constant, pKa of the compound at 25 to 50 uM by UV spectroscopy", "type": "physicochemical", "outline": "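Carboxyl pKa by automated UV/pH titration with MeOH as co-solvent.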"}, "[13]": {"conditions": "buffer, pH 10.5"}}, "data": [{"smiles": "Cc1[nH]c(/C=C2\\C(=O)Nc3ccccc32)c(C)c1CCC(=O)O", "note": "[ORANTINIB]", "values": [{"measurement": "IC50", "setting": "[1]", "result": 3.9, "unit": "µM"}, {"measurement": "CHI", "setting": "[2]", "result": 47}, {"measurement": "solubility", "setting": "[3]; buffer, pH 5.5, 24 h, 120 µM", "result": 5, "unit": "µM"}, {"measurement": "CHI", "setting": "[4]", "result": 59}, {"measurement": "logD at 1 h", "setting": "[5]", "result": 4.6}, {"measurement": "inhibition", "setting": "[6]", "result": "> 100", "unit": "%"}, {"measurement": "inhibition", "setting": "[7]", "result": 76.7, "unit": "%"}, {"measurement": "solubility at 24 h, 120 µM", "setting": "[8]", "result": "≥ 120", "unit": "µM"}, {"measurement": "logD at 1 h", "setting": "[9]", "result": 1.3}, {"measurement": "CHI", "setting": "[10]", "result": 75}, {"measurement": "logD at 1 h", "setting": "[11]", "result": 3.18}, {"measurement": "pKa at up to 50 µM", "setting": "[12]", "result": 4.1}, {"measurement": "CHI", "setting": "[13]", "result": 42}]}, {"smiles": "COC(=O)[C@H](Cc1ccccc1)NC(=O)c1c(C)[nH]c(/C=C2\\C(=O)Nc3ccc(C(=O)O)cc32)c1C", "values": [{"measurement": "CHI", "setting": "[2]", "result": 52}, {"measurement": "solubility at 24 h, 120 µM", "setting": "[3]", "result": "< 5", "unit": "µM"}, {"measurement": "CHI", "setting": "[4]", "result": 59}, {"measurement": "logD at 1 h", "setting": "[5]", "result": 4.32}, {"measurement": "inhibition", "setting": "[6]", "result": 98.7, "unit": "%"}, {"measurement": "inhibition", "setting": "[7]", "result": 85.8, "unit": "%"}, {"measurement": "solubility at 24 h, 120 µM", "setting": "[8]", "result": 100, "unit": "µM"}, {"measurement": "logD at 1 h", "setting": "[9]", "result": 1.53}, {"measurement": "CHI", "setting": "[10]", "result": 73}, {"measurement": "logD at 1 h", "setting": "[11]", "result": 3.38}, {"measurement": "pKa at up to 50 µM", "setting": "[12]", "result": 4.61}, {"measurement": "CHI", "setting": "[13]", "result": 49}]}, {"smiles": "COC(=O)c1ccc2c(c1)/C(=C/c1[nH]c(C)c(C(=O)N[C@@H](Cc3ccccc3)C(=O)O)c1C)C(=O)N2", "values": [{"measurement": "IC50", "setting": "[1]", "result": 2.2, "unit": "µM"}, {"measurement": "CHI", "setting": "[2]", "result": 53}, {"measurement": "solubility at 24 h, 120 µM", "setting": "[3]", "result": "< 5", "unit": "µM"}, {"measurement": "CHI", "setting": "[4]", "result": 54}, {"measurement": "logD at 1 h", "setting": "[5]", "result": 4.73}, {"measurement": "inhibition", "setting": "[6]", "result": "> 100", "unit": "%"}, {"measurement": "inhibition", "setting": "[7]", "result": 90.9, "unit": "%"}, {"measurement": "solubility at 24 h, 120 µM", "setting": "[8]", "result": "≥ 120", "unit": "µM"}, {"measurement": "logD at 1 h", "setting": "[9]", "result": 0.33}, {"measurement": "CHI", "setting": "[10]", "result": 76}, {"measurement": "logD at 1 h", "setting": "[11]", "result": 2.23}, {"measurement": "pKa at up to 50 µM", "setting": "[12]", "result": 3}, {"measurement": "CHI", "setting": "[13]", "result": 51}]}]}
